Laboratory results reported in ChEMBL document CHEMBL4680326, “Hit-to-lead optimization on aryloxybenzamide derivative virtual screening hit against SIRT” (Bioorg Med Chem, 2021).

Key:
[1] = biological target: T1, NAD-dependent protein deacetylase sirtuin-2 (Homo sapiens) (UniProt Q8IXJ6); experiment: Inhibition of recombinant N-terminal tagged human SIRT2 expressed in Escherichia coli at 100 uM using Fluor De Lys SIRT2 as substrate preincubated for 30 mins followed by substrate addition and measured after 1 hr in presence of NAD+ by fluorescence assay relative to control; conditions: time 90.0 min
T1 sequence (whole entry): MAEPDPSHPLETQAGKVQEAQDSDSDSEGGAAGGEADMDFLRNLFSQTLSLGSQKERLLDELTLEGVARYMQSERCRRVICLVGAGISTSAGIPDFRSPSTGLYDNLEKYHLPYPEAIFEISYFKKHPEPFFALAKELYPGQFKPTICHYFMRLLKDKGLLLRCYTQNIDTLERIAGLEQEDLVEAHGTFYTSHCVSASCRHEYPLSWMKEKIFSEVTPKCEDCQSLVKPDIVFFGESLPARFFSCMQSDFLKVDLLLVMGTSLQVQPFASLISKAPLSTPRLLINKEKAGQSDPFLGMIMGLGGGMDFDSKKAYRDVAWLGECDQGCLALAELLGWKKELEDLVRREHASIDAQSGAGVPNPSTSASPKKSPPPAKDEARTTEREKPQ
How it was run: (§1)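 Human recombinant SIRT enzyme and compound (1% v/v final DMSO) in SIRT assay buffer were preincubated at 37 °C for 30 min. NAD⁺ and Fluor de Lys deacetylase substrate were then added. Fluorescence was read at excitation 360 nm, emission 460 nm. % inhibition was taken from inhibited wells relative to control wells.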

[2] = biological target: T2, NAD-dependent protein deacetylase sirtuin-1 (Homo sapiens) (UniProt Q96EB6); experiment: Inhibition of recombinant N-terminal tagged human SIRT1 expressed in Escherichia coli at 100 uM using Fluor De Lys SIRT1 as substrate preincubated for 30 mins followed by substrate addition and measured after 1 hr in presence of NAD+ by fluorescence assay relative to control; conditions: time 90.0 min; how it was run: as §1
T2 sequence (whole entry): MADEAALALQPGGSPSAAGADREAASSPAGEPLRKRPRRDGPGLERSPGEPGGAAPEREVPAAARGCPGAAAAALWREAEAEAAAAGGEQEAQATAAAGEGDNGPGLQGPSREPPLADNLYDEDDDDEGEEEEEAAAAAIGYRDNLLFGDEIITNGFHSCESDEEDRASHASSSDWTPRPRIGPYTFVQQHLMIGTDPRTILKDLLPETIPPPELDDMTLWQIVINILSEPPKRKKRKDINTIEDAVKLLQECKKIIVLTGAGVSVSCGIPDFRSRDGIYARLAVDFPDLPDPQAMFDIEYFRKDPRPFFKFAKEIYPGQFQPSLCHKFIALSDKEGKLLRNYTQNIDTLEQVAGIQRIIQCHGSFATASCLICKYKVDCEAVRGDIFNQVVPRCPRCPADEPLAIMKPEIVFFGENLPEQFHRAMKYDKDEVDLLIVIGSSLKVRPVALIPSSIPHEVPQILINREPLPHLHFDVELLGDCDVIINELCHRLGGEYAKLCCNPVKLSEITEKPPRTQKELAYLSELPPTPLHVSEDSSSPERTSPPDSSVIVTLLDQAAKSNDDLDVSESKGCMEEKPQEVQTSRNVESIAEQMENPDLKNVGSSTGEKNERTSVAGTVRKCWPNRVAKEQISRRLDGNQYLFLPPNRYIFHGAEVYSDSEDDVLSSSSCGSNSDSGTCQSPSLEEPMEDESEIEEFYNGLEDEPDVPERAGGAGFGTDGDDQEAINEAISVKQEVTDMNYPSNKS

MCF7 [3] = experiment: Cytotoxicity against human MCF7 cells assessed as reduction in cell viability measured after 48 hrs by MTT assay; format: functional, cell-based; conditions: MCF7, 48 h
How it was run: (§2)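 MCF-7 cells were grown in DMEM with 10% FBS and 1% penicillin–streptomycin to 70% confluency. 180 µl of a 5 × 10⁴ cells/ml suspension was seeded per well and held 24 h at 37 °C in 5% CO₂. Cells were exposed to 1, 10, 25, 50, 100 or 200 µM, then treated with MTT (5 mg/ml) for 4 h and read at 540 nm. Untreated cells served as control. Done in triplicate; IC50 from linear regression of concentration vs % viable cells.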

MCF7 [4] = experiment: Cytotoxicity against human MCF7 cells assessed as reduction in cell viability measured after 72 hrs by MTT assay; format: functional, cell-based; conditions: MCF7, 72 h; how it was run: as §2
[5] = biological target: T2, NAD-dependent protein deacetylase sirtuin-1 (Homo sapiens); experiment: Inhibition of recombinant N-terminal tagged human SIRT1 expressed in Escherichia coli at 300 uM using Fluor De Lys SIRT1 as substrate preincubated for 30 mins followed by substrate addition and measured after 1 hr in presence of NAD+ by fluorescence assay relative to control; conditions: time 90.0 min; how it was run: as §1
[6] = biological target: T1, NAD-dependent protein deacetylase sirtuin-2 (Homo sapiens); experiment: Inhibition of recombinant N-terminal tagged human SIRT2 expressed in Escherichia coli at 300 uM using Fluor De Lys SIRT2 as substrate preincubated for 30 mins followed by substrate addition and measured after 1 hr in presence of NAD+ by fluorescence assay relative to control; conditions: time 90.0 min; how it was run: as §1
[7] = biological target: T3, NAD-dependent protein deacetylase sirtuin-3, mitochondrial (Homo sapiens) (UniProt Q9NTG7); experiment: Inhibition of recombinant N-terminal tagged human SIRT3 (102 to 399 residues) expressed in Escherichia coli at 300 uM using Fluor De Lys SIRT2 as substrate preincubated for 30 mins followed by substrate addition and measured after 1 hr in presence of NAD+ by fluorescence assay relative to control; conditions: time 90.0 min; how it was run: as §1
T3 sequence (whole entry): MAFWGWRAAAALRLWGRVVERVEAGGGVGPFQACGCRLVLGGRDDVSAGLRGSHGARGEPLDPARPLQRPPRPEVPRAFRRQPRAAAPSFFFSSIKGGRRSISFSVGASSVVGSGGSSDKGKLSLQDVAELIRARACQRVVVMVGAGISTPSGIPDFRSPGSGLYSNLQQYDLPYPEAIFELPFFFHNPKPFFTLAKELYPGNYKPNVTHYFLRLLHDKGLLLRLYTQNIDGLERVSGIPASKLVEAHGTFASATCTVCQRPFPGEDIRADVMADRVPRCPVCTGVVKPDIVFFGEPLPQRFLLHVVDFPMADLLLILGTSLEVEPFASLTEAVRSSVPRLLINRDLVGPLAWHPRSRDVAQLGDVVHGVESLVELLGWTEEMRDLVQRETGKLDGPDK

Structure (SMILES)	inhibition [1] [%]	inhibition [2] [%]	inhibition [5] [%]	inhibition [6] [%]	inhibition [7] [%]	IC50 (MCF7 [3]) [µM]	IC50 (MCF7 [4]) [µM]
O=C(c1ccc(Oc2ccccc2)cc1)N1CCc2ccccc2C1		21.5					
ON=C(c1cccc(Oc2ccccc2)c1)N1CCc2ccccc2C1	51.6	47.2				41.1	33.1
CC(C)N1CCN(C(=O)c2cccc(Oc3ccccc3)c2)CC1		48.1				465	321
Cc1ccc(Oc2cccc(C(=O)N[C@@H](C)c3ccccc3)c2)nn1			31.4	42.5	18.2	328	> 1000
O=C(Nc1ccc2ccccc2c1)c1cccc(Oc2ncccn2)c1	17.1	36.1					
O=C(c1cccc(Oc2ccccc2)c1)N1CCc2ccccc2C1	10.8	56.5				159	147

The next lines start with results.

inhibition [1] [%]	inhibition [2] [%]	inhibition [5] [%]	inhibition [6] [%]	inhibition [7] [%]	Structure (SMILES)	IC50 (MCF7 [3]) [µM]	IC50 (MCF7 [4]) [µM]
11.1					CC(=O)c1ccc(NC(=O)c2cccc(Oc3ccccc3)c2)cc1		
98.4					Cc1ccc(C(=O)Nc2ccc(S(=O)(=O)O)c3cc(S(=O)(=O)O)cc(S(=O)(=O)O)c23)cc1NC(=O)c1cccc(NC(=O)Nc2cccc(C(=O)Nc3cc(C(=O)Nc4ccc(S(=O)(=O)O)c5cc(S(=O)(=O)O)cc(S(=O)(=O)O)c45)ccc3C)c2)c1		
	36.1				CC(=O)c1ccc(NC(=O)c2ccc(Oc3ccccc3)cc2)cc1		
	46				NC(=O)c1ccc(NC(=O)c2ccc(Oc3ccccc3)cc2)cc1	524	356
